From PubChem BioAssay
Calls of active or inactive are those of the source.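 Rule for the calls, unless noted: active = inhibition above 20% together with a positive visual image hit; inconclusive = visual image hit but inhibition not above 20%; inactive = no visual image hit.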

Legend:
[1] = inhibitors of TNFa-induced NFkB p65 translocation, primary screen, imaging, HUVEC, MLSMR starter and 10KST1 sets (AID 438); conditions: HUVEC TNFa-induced p65 nuclear translocation; cell count: measured here: nuclei count (cytotoxicity indicator), at 2.08 µM; inhibition: at 2 µM, stronger effect = higher value, 0% TNFa-plus-vehicle, 100% no-TNFa wells;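 note: compound added about 3h40 before a 20 min TNFalpha stimulation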;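 for inhibition: signal is the nuclear over cytoplasmic p65 intensity ratio per well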
[2] = inhibitors of mutant huntingtin aggregation, primary screen, imaging, exon1htt(103Q)mCFP cells, high-content imaging (AID 483;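 active = visual image review flags a hit and inhibition of aggregation exceeds 20%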;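 note: compound exposure lasted 3 days before fixation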;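 for nuclei count: percent of the per-plate median nuclei count of sample wells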); conditions: exon1htt(103Q)mCFP cell line, aggregate imaging, at 2 µM; inhibition of aggregation: stronger effect = higher value; nuclei count: measured here: cell count, toxicity
[3] = inhibitors of E-selectin induction by TNFa, primary screen, imaging, HUVEC, immunofluorescence, MLSMR starter and 10KST1 sets (AID 487;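 active = visually confirmed hit in the image check and inhibition above 20%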;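 for inhibition: signal is fraction of cell area covered by stained E-selectin grains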;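 for nuclei count: 100% = median nuclei count of all wells on the same plate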); conditions: HUVEC TNFalpha-induced E-selectin immunofluorescence imaging, at 2 µM; inhibition: stronger effect = higher value; nuclei count: measured here: cell number, toxicity
[4] = molecular target: Voltage-gated potassium channel subunit beta-2 (Rattus norvegicus) (UniProt P62483); assay: KvBeta enzyme negative modulators, primary screen, biochemical, NADPH fluorescence (AID 622;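 active = fluorescence slope higher than the sample average by over 3 SD, cut at about -0.22 in these data, passing the limit was not always enough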;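 note: slope of raw intensity against log time taken from 70 to 1610 s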); conditions: recombinant KvBeta, 4-cyanobenzaldehyde reduction, at 10 µM, stronger effect = higher value
[5] = molecular target: Voltage-gated potassium channel subunit beta-2 (Rattus norvegicus) (UniProt P62483); assay: KvBeta positive modulators, primary screen, biochemical, NADPH fluorescence (AID 623;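 active = NADPH fluorescence slope more negative than the mean of all samples by about 3 SD, 99.7% confidence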;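 note: fluorescence intensity change per second fitted from 20 to 320 s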); conditions: Recombinant KvBeta, NADPH fluorescence decrease slope, 10 min; at 10 µM; stronger effect = lower value
[6] = molecular target: Muscarinic acetylcholine receptor M4 (Homo sapiens) (UniProt P08173); assay: compounds altering M4/GIRK thallium flux, either direction, primary screen, M4 allosteric agonist project, cell-based, HEK293 M4/GIRK, BTC-AM (AID 625;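 active = fluorescence slope after compound addition differing from the mean of all tested samples at 99.7% confidence, mostly higher but some lower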;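 note: thallium influx through GIRK channels coupled to M4 in HEK293 cells with BTC-AM dye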); conditions: at 10 µM, actives lie on both sides
Method in brief: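 Assay system: HEK293 cells with M4 receptor and GIRK channels / Controls: carbachol and DMSO controls / Schedule: 1 h dye loading, 2 min kinetic read / Technique: kinetic fluorescence with BTC-AM dye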

[7] = inhibitors of Sendai virus-induced IRF3 signaling, primary screen, TLR/RLR signaling modifier project, cell-based, Sendai virus stimulus, luciferase, 10K MLSCN set (AID 602276;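 active = inhibition at or above 50% at 10 µM; inactive = inhibition below 50%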;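 note: firefly luciferase from ISG56 promoter only with Renilla not read in this screen; 0% = Sendai virus plus DMSO and 100% = medium plus DMSO without virus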); conditions: HEK293 RL24 IRF3 luciferase reporter, at 10 µM, stronger effect = higher value
[8] = inhibitors of poly I:C-induced TLR3 signaling, primary screen, cell-based, poly I:C stimulus, luciferase, 10K MLSCN set (AID 602277;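 active = inhibition of the reporter signal at or above 50%; inactive = inhibition below 50%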); conditions: HEK293-TLR3 RL24 IRF3 luciferase reporter, at 10 µM, stronger effect = higher value

Sequence of Muscarinic acetylcholine receptor M4 (Homo sapiens) (P08173 whole entry, looked up): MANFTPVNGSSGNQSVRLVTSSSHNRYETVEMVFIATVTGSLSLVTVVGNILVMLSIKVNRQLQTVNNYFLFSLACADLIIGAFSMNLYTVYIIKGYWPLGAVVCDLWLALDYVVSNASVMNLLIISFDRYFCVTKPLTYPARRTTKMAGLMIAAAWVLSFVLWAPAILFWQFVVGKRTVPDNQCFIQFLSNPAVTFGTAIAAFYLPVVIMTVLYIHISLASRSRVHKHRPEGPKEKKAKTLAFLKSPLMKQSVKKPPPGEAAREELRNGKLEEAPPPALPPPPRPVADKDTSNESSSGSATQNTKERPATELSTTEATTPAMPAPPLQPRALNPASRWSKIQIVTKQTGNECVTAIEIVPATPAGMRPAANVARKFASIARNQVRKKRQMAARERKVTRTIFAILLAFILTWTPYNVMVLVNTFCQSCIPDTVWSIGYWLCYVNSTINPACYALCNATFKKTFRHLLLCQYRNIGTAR
Sequence of Voltage-gated potassium channel subunit beta-2 (Rattus norvegicus) (P62483 whole entry, looked up): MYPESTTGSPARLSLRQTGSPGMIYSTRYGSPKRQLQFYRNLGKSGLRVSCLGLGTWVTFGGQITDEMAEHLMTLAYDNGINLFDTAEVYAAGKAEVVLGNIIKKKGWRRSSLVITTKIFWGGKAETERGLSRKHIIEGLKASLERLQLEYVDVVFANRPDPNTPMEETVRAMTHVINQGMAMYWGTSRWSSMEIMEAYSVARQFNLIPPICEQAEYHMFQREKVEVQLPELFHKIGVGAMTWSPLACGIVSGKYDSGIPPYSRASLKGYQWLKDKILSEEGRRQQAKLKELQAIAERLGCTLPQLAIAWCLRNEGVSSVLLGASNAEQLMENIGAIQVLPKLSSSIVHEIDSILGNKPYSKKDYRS

SMILES | cell count [1] | inhibition [1] | inhibition of aggregation [2] | nuclei count [2] [%] | inhibition [3] | nuclei count [3] [%] | fluorescence slope [4] | NADPH fluorescence slope [5] | fluorescence slope [6] | inhibition [7] | inhibition [8]
CCOC(=O)N1CCN(C(=O)C2c3cc(OC)c(OC)cc3C(=O)N3CCc4ccccc4C23)CC1 (stereo not drawn) | 312 | 0.5% (inactive) | 13.5% (inactive) | 104 | 6.9% (inactive) | 102 | -0.397 (inactive) | 4.3e-05 (inactive) | 0.00684 (inactive) | 14.7% (inactive) | 13.6% (inactive)
CCC(=O)c1ccc(OCCN2CCOCC2)cc1 | 387 | -5.3% (inactive) | -1.8% (inactive) | 107 | -104% (inactive) | 120 | -0.566 (inactive) | -4.5e-05 (inactive) | 0.00623 (inactive) | 6.75% (inactive) | 7.43% (inactive)
COc1ccc2nc(NC(=O)CSc3nnc(-c4ccoc4C)n3C)sc2c1 | 392 | 9.9% (inactive) | -2.4% (inactive) | 97.8 | -28.8% (inactive) | 104 | -0.563 (inactive) | -2.5e-05 (inactive) | 0.00441 (inactive) | -11.5% (inactive) | -48.5% (inactive)
COc1ccc(N2CCC(CNS(=O)(=O)c3cccc(C(F)(F)F)c3)C2)cc1 (stereo not drawn) | 385 | 5.3% (inactive) | 30.1% (active) | 92.1 | -33.3% (inactive) | 132 | -0.494 (inactive) | -0.000248 (inactive) | 0.00389 (inactive) | 7.7% (inactive) | 2.96% (inactive)
COc1cc(OC)cc(-n2nnnc2SCC(=O)N2CCCC2)c1 | 740 | -7.3% (inactive) | 18.3% (inactive) | 94.2 | 12% (inactive) | 103 | -0.622 (inactive) | 1.7e-05 (inactive) | 0.0053 (inactive) | 15.1% (inactive) | 23.1% (inactive)
O=C(O)c1cccc(CN2C(=O)SC(Nc3ccccc3)C2=O)c1 (stereo not drawn) | 510 | 3.6% (inactive) | 5.6% (inactive) | 108 | 39.4% (inactive) | 108 | -0.405 (inactive) | 6.9e-06 (inactive) | 0.00521 (inactive) | 8.76% (inactive) | 18.9% (inactive)
Cc1cc(C)nc(N2CCCC(C(=O)Nc3nc4ccc(S(C)(=O)=O)cc4s3)C2)n1 (stereo not drawn) | 599 | 1.8% (inactive) | 2.6% (inactive) | 117 | 6.8% (inactive) | 107 | -0.459 (inactive) | 9.7e-05 (inactive) | 0.00564 (inactive) | 12% (inactive) | 11.5% (inactive)
CCCCN(CCCC)CCCNC(=O)CC1Oc2ccc(C)cc2NC1=O (stereo not drawn) | 618 | -18.4% (inactive) | 4.4% (inactive) | 110 | -6.4% (inactive) | 92.1 | -0.242 (inactive) | -7e-06 (inactive) | 0.00528 (inactive) | 17.2% (inactive) | 23.7% (inactive)
Cc1ccc(-c2cc(C(=O)NCc3ccc4c(c3)OCO4)no2)cc1 | 382 | 0.3% (inactive) | 8.6% (inactive) | 92.9 | 17% (inactive) | 101 | -0.315 (inactive) | -6.4e-05 (inactive) | 0.00532 (inactive) | -10.4% (inactive) | -26.2% (inactive)
COc1ccc(NC(=O)N2CCC(O)(c3cccnc3)CC2)c(OC)c1 | 643 | -6.3% (inactive) | 13% (inactive) | 88.6 | -161% (inactive) | 145 | -0.558 (inactive) | -3.4e-05 (inactive) | 0.00818 (inactive) | 10.9% (inactive) | 12.7% (inactive)
CCCCN(CCCC)C(=O)CN(C)S(=O)(=O)c1ccc2c(c1)n(C)c(=O)c(=O)n2C | 354 | -5.1% (inactive) | -10.5% (inactive) | 88.3 | -75.3% (inactive) | 121 | -0.466 (inactive) | -4.4e-06 (inactive) | 0.00642 (inactive) | 11.1% (inactive) | 22.5% (inactive)
CCN1CCN(C(=O)c2cn(CCOC)c(=O)c3c2c2ccccc2n3C)CC1 | 460 | 2.7% (inactive) | 2.4% (inactive) | 108 | -40.3% (inactive) | 109 | -0.582 (inactive) | -6.9e-06 (inactive) | 0.00622 (inactive) | 6.11% (inactive) | 14.5% (inactive)
CC(=O)Nc1cccc(NC(=O)CSc2nnnn2C)c1 | 754 | -2.1% (inactive) | -16.5% (inactive) | 104 | -135% (inactive) | 131 | -0.481 (inactive) | -5.6e-05 (inactive) | 0.00501 (inactive) | 21.2% (inactive) | 13.5% (inactive)
Cc1[nH]nc2c1C1(CCN(C(=O)c3ccccc3)CC1)C(C#N)=C(N)O2 | 316 | -17% (inactive) | 22.6% (inactive) | 74.8 | 23.5% (inactive) | 114 | -0.598 (inactive) | -2.2e-06 (inactive) | 0.00593 (inactive) | 26.8% (inactive) | 32.8% (inactive)
COc1ccc(-c2noc(C3CCCN(C(=O)CCc4ccccc4)C3)n2)cc1 (stereo not drawn) | 383 | -3.5% (inactive) | 18.4% (inactive) | 101 | -83.2% (inactive) | 57.8 | -0.454 (inactive) | -5e-06 (inactive) | 0.00551 (inactive) | 12.3% (inactive) | 1.57% (inactive)
O=C(CCCC(=O)N(CC(=O)NC1CCCCC1)Cc1ccc2c(c1)OCO2)Nc1ccccn1 | 395 | 4.2% (inactive) | -3% (inactive) | 91 | -237% (inactive) | 110 | -0.479 (inactive) | 3.7e-05 (inactive) | 0.00636 (inactive) | 15.4% (inactive) | 25.3% (inactive)
CCOc1nc(-c2ccccc2)ccc1-c1noc(-c2cccnc2)n1 | 233 | 8.4% (inactive) | -0.3% (inactive) | 99.4 | 29.6% (inactive) | 91.1 | -0.427 (inactive) | -0.000244 (inactive) | 0.00434 (inactive) | -14.5% (inactive) | -16% (inactive)
COc1cc(S(=O)(=O)NC2CCCCC2)ccc1Cl | 405 | 7.6% (inactive) | 4.9% (inactive) | 89 | 3.8% (inactive) | 94.9 | -0.417 (inactive) | 4.1e-05 (inactive) | 0.00482 (inactive) | 16.6% (inactive) | 31.9% (inactive)
Nc1sccc1C(=O)c1ccccc1 | 339 | -5.4% (inactive) | 5.8% (inactive) | 110 | -45.7% (inactive) | 129 | -0.563 (inactive) | 7.1e-06 (inactive) | 0.00467 (inactive) | -12.1% (inactive) | -9.56% (inactive)
CCOCCCNS(=O)(=O)c1ccc2c(c1)oc(=O)n2CC(=O)OCC | 454 | -6.6% (inactive) | 24.3% (inactive) | 119 | -7.8% (inactive) | 82.5 | -0.444 (inactive) | 3.2e-05 (inactive) | 0.00606 (inactive) | 12.8% (inactive) | 23.6% (inactive)
O=C(NCc1cccnc1)c1cn(CCc2ccccc2)nn1 | 569 | -0.4% (inactive) | -18.3% (inactive) | 98.8 | -48.9% (inactive) | 110 | -0.31 (inactive) | -2.1e-05 (inactive) | 0.0065 (inactive) | 10.9% (inactive) | 16.6% (inactive)
COC(=O)c1[nH]c2cc(OC)ccc2c1NC(=O)CCN1CCCCC1 | 290 | 10.8% (inactive) | -12.7% (inactive) | 70.3 | -82.1% (inactive) | 164 | -0.55 (inactive) | -5.4e-05 (inactive) | 0.0032 (inactive) | -3.43% (inactive) | 3.78% (inactive)
O=C(NCCC1=CCCCC1)C1CCN(S(=O)(=O)c2cccc3nsnc23)CC1 | 609 | 7.7% (inactive) | 4.8% (inactive) | 94.6 | -41.8% (inactive) | 126 | -0.443 (inactive) | -6e-05 (inactive) | 0.0046 (inactive) | 13.1% (inactive) | 26.5% (inactive)
CCc1cc2c(=O)c(-c3ccc4c(c3)OCCO4)coc2cc1OC(=O)c1ccco1 | 637 | -5.2% (inactive) | 4.7% (inactive) | 92.8 | -184% (inactive) | 105 | -0.554 (inactive) | -4.2e-05 (inactive) | 0.00495 (inactive) | -45.7% (inactive) | -122% (inactive)
COC(=O)C1=C(C)OC(N)=C(C#N)C1c1ccccc1 (stereo not drawn) | 428 | 1.7% (inactive) | 5.6% (inactive) | 114 | -73.1% (inactive) | 116 | -0.568 (inactive) | -6.5e-06 (inactive) | 0.0048 (inactive) | 11.5% (inactive) | 16.7% (inactive)
Oc1c(Cl)cc(Cl)c2c1NCCC2 | 313 | 0.4% (inactive) | -13.1% (inactive) | 100 | -47.5% (inactive) | 91.9 | -0.466 (inactive) | -3e-05 (inactive) | 0.00523 (inactive) | 11.2% (inactive) | 31.8% (inactive)
Cc1ccc(-c2nnn(CC(=O)N(CC(=O)NC3CCCCC3)c3cnc4ccccc4c3)n2)o1 | 300 | -7.6% (inactive) | 27.2% (inactive) | 94.4 | -22.9% (inactive) | 107 | -0.523 (inactive) | -2.2e-06 (inactive) | 0.00469 (inactive) | 21% (inactive) | 24.7% (inactive)
CCNS(=O)(=O)c1ccc(S(=O)(=O)N(Cc2ccccn2)C2CCCCC2)cc1 | 579 | 3.8% (inactive) | 6.6% (inactive) | 108 | -3.6% (inactive) | 100 | -0.348 (inactive) | -6.9e-05 (inactive) | 0.00588 (inactive) | 12.3% (inactive) | 40.2% (inactive)
